# Source: PMC8716398 (Biochemical and Biophysical Research Communications, 2021)
# Read-outs that look alike come from different tables or passages of the source.
# How the values were obtained:
# 3CLpro [1] = molecular target: T1, 3CLpro (Severe acute respiratory syndrome coronavirus 2, UniProt P0DTD1); type: biochemical, SARS-CoV-2
# 3CLpro of SARS-CoV-2 [2] = molecular target: T2, 3CLpro of SARS-CoV-2 (Severe acute respiratory syndrome coronavirus 2, UniProt P0DTD1); assay: Analysis of inhibition type; type: biochemical
# 3CLpro [3] = molecular target: T1, 3CLpro; assay: Isothermal titration calorimetry; design: species or system SARS-CoV-2; conditions: KD of the secondary binding, ITC, two sets of independent sites model, 25 °C
# Method in brief: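 ITC was run at 25 °C in 10 mM HEPES pH 7.4 containing 2% DMSO. Test compound (2 mM, syringe) was injected stepwise into 40 μM 3CLpro in the cell, with 120 s between injections. A matching titration into buffer alone was subtracted. Integrated peak areas were fitted with a two-sets-of-independent-sites model.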
# 3CLpro [4] = molecular target: T1, 3CLpro; assay: Surface plasmon resonance; type: binding, SARS-CoV-2; conditions: SPR, heterogeneous ligand model
# Proteinase K = Proteinase K (Parengyodontium album, UniProt P06873); assay: Enzyme activity assay, hydrolytic activity of Proteinase K; type: biochemical
# Papain = molecular target: T3, Papain (Carica papaya, UniProt P00784); assay: Enzyme activity assay, hydrolytic activity of Papain; type: biochemical
# T3 sequence (P00784 134-345): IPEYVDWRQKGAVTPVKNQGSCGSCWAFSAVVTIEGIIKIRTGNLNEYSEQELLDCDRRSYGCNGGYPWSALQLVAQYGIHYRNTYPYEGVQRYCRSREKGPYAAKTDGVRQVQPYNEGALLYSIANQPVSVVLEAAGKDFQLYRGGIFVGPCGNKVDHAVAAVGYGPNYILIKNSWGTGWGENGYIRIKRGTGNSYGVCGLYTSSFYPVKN
# 3CLpro of SARS-CoV-2 [5] = molecular target: T2, 3CLpro of SARS-CoV-2; assay: Enzyme activity assay, hydrolytic activity of 3CLpro; type: biochemical
# 3CLpro [6] = molecular target: T1, 3CLpro; assay: biochemical; type: binding, SARS-CoV-2
# [7] = HTS of ∼6000 compounds at 16.7 μM
# Chain of Proteinase K (P06873 106-384): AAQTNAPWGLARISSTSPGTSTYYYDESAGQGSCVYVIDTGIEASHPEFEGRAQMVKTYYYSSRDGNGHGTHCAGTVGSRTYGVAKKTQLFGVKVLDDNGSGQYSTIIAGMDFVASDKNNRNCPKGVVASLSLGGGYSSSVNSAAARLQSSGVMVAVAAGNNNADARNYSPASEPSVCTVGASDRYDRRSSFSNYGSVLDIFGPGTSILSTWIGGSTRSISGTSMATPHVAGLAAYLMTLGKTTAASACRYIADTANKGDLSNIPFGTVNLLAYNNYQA
smiles,measurement,setting,value
O=c1c2ccccc2[se]n1-c1ccccc1 [Ebselen],HTS outcome (potential 3CLpro inhibitor),3CLpro [1],screened out
Cn1sc(=O)n(Cc2ccccc2)c1=O [TDZD-8],HTS outcome (potential 3CLpro inhibitor),3CLpro [1]; [7],screened out
CCC(C)SSc1ncc[nH]1 (centres unmarked) [PX-12],HTS outcome (potential 3CLpro inhibitor),3CLpro [1],screened out
CC(C)=CC[C@@H](O)C1=CC(=O)c2c(O)ccc(O)c2C1=O [Shikonin],HTS outcome (potential 3CLpro inhibitor),3CLpro [1]; [7],screened out
CCN(CC)C(=S)SSC(=S)N(CC)CC [Disulfiram],HTS outcome (potential 3CLpro inhibitor),3CLpro [1]; [7],screened out
O=C(O)c1ccccc1-c1c2cc(Br)c(=O)cc-2oc2[c]([Hg+])c(O)c(Br)cc12 [Merbromin],Ki,3CLpro of SARS-CoV-2 [2],3.93 ± 1.41 µM
same,mixed constant (Alpha),"3CLpro of SARS-CoV-2 [2]; mixed model inhibition, global fit Eqn. (4)",3.77 ± 3.96
same,Kd,3CLpro [3],67.8 µM
same,ka1,3CLpro [4]; first set,694.6 ± 2.61 M⁻¹ s⁻¹
same,kd1,3CLpro [4]; first set,1.25 ± 0.01 × 10^−3 s^−1
same,ka2,3CLpro [4]; second set,646.7 ± 3.98 M⁻¹ s⁻¹
same,kd2,3CLpro [4]; second set,16.25 ± 0.08 × 10^−3 s^−1
same,IC50,Proteinase K,> 70 µM
same,IC50,Papain,8.03 µM
same,IC50,3CLpro of SARS-CoV-2 [5],2.7 ± 0.17 µM
same,Kd,3CLpro [6],11.8 ± 0.98 µM
O=c1sn(-c2cccc3ccccc23)c(=O)n1Cc1ccccc1 [Tideglusib],HTS outcome (potential 3CLpro inhibitor),3CLpro [1]; [7],screened out
